Data set [1] relates to kinesin head domains. To be noted: ref [6], cited from earlier work.
The subject of data set [2] is DKH412. Kind of data set: Inhibition of mADP release. Type of data set: biochemical, Drosophila.
The test system of data set [3] is DKH412. Kind of data set: Inhibition of basal steady state ATPase of DKH412 head dimer. Type of data set: biochemical, Drosophila. To be noted: no added KCl, 7 µM DKH412 monomer.
For data set [4], the system named is DKH357. The data set can be described thus: Inhibition of basal ATPase of monomeric DKH357. Format: biochemical, Drosophila. To be noted: 13.3 µM DKH357. In a few lines: (§1)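 Heads were Drosophila kinesin residues 1–346 (for the artificial dimer, fused via a TSGG linker to the GCN4-p1 coiled coil) or 1–357. Basal ATPase was run at 25 °C in A25 buffer (pH 6.9) with […], 2 mM PEP and 0.25 mM NADH, coupled to PK/LDH, KCl as indicated. A340 was read, with turbidity correction where needed. Tail-peptide titrations were fit to the quadratic mutual-depletion equation.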

The target in data set [5] is K346SC. The data set can be described thus: Inhibition of basal ATPase of artificial dimer K346SC. Type of data set: biochemical, Drosophila. To be noted: read-out: Kd, inhibition of basal ATPase; 6 µM K346SC monomer (Fig. 3C). The essentials:
as §1

For data set [6], the system named is DKH346. The data set can be described thus: Inhibition of basal ATPase of monomeric DKH346. To be noted: 6.8 µM DKH346 (Fig. 3C). Type of data set: biochemical, Drosophila. The essentials: as §1
For data set [7], the system named is K357SC. The data set can be described thus: Inhibition of artificial dimer K357SC. Type of data set: biochemical, Drosophila. To be noted: not shown.
Data set [8] is described as follows: Sedimentation of single constructs, 25 mM KCl. Format: physicochemical. To be noted: A25 buffer, 0.1 mM ATP, 4 °C.

Entries after “also recorded” stand apart in the source; their conditions may differ.

Consider `Nc1ncnc2c1ncn2[C@@H]1O[C@H](COP(=O)(O)OP(=O)(O)OP(=O)(O)O)[C@@H](O)[C@H]1O` [ATP], for which the Km in data set [1] (read-out: KM for ATP, basal ATPase, absence of MTs) was ~2.5 nM. Also, the “net ATP binding and hydrolysis rate” value in data set [1] was ≥ 4e+06 M⁻¹ s⁻¹.

Consider “NF910-952: monomeric Drosophila kinesin tail peptide, residues 910-952, non-fusion version obtained by thrombin cleavage”, for which, in data set [2] (50 mM KCl, 25 °C, pH 6.9, 0.2 µM DKH412), the “maximum extent of inhibition of mADP release” value was found to be 75%. In addition, the “maximum inhibition of mADP release” value in data set [2] (no added KCl, A25 buffer pH 6.9, 25 °C, 0.2 µM DKH412) is “over 80%”. Moreover, the “stoichiometry of inhibition of basal ATPase” value in data set [3] is 1 tail peptide per two head peptides. Also, the “inhibition of monomeric DKH357 (in words)” value in data set [4] is recorded as “only weakly inhibits; also recorded: not strongly inhibited”. In addition, the Kd in data set [5] amounted to 0.33 µM. Besides, in data set [6], the “inhibition of monomeric DKH346 (in words)” value is on record as “only poorly inhibited”. Also, in data set [7], the “stoichiometry of inhibition of K357SC” value is on record as “half-site stoichiometry”.

On to `Nc1ncnc2c1ncn2[C@@H]1O[C@H](COP(=O)(O)OP(=O)(O)O)[C@@H](O)[C@H]1O` [ADP], for which, in data set [1] (basal), the “rate of release as ADP” value is ~ 0.01 s^−1.

For “DKH412: residues 1 to 412 of Drosophila kinesin with C-terminal HisTag; dimeric head construct”, the “s20,w, centrifuged alone” value in data set [8] is recorded as 5.2 S.

The Km is the substrate concentration at which the rate is half of its maximum. Broadly, the Kd is the constant that tells how readily two partners part at equilibrium.
